ARNT-TACC3 inh: disruptors of ARNT/TACC3 protein interaction, primary screen, biochemical, AlphaScreen, single concentration; Transforming acidic coiled-coil-containing protein 3 (Homo sapiens), Q9Y6A5; AlphaScreen His-ARNT PAS-B/GST-TACC3 binding, luminescence; TACC3 fragment carries E629A point mutation; inhibition, % at 9.99 µM; 390,000 tested, 0.66% active;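 active = mean inhibition of replicates at least 50% and at least half of replicates each reaching 50%; inconclusive = half or more replicates reach 50% but mean below 50%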;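 also: 0% = complete ARNT plus TACC3 wells and 100% = ARNT alone without TACC3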
SIRT5 inh: SIRT5 desuccinylase inhibitors, primary screen, biochemical, fluorescence imaging, single point, set 5; NAD-dependent protein deacylase sirtuin-5, mitochondrial (Homo sapiens), Q9NXA8; Purified SirT5, succinyl-peptide AMC, trypsin-coupled fluorescence; inhibition, % at 15 µM; 330,000 tested, 1.1% active; AID 652115, 2013; in the data active = inhibition above about 15%; inconclusive = no clear call, values can overlap the other calls
Target sequence (Q9NXA8 whole entry, looked up): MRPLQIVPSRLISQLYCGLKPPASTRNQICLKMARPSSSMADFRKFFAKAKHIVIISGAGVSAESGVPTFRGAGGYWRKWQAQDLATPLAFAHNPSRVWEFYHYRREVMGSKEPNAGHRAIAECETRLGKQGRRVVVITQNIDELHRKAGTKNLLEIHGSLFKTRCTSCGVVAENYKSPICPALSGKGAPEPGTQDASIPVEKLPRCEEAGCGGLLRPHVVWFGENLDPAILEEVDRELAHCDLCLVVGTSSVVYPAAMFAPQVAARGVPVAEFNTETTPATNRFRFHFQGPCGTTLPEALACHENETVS
FGF22 binding: binders of human FGF22 protein, primary screen, FGF22 synaptogenesis inhibitor project, biophysical, thermal shift, single point | recombinant FGF22 thermal shift, SYPRO orange fluorescence; percent of sucrose octasulfate shift, DMSO zero | 340,000 tested, 1.5% active | activity (Tm shift, normalised), % at 9.99 µM | Fibroblast growth factor 22 (Homo sapiens), Q9HCT0;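 active = mean Tm shift, scaled 0 neutral to 100 positive control, at about 1.3% or above, every replicate too, limit read from the data; inconclusive = no clear call, values can overlap the other calls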
Target sequence (Q9HCT0 whole entry, looked up): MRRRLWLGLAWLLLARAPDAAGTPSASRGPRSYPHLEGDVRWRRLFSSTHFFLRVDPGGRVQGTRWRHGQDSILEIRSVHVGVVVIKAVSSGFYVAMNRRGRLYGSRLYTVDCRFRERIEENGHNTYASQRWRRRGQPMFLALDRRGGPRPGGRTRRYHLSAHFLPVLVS
FN deposit inh: inhibitors of fibronectin matrix deposition, primary screen, AH1F cells, Alexa488-fibronectin fluorescence, plate reader | AH1F fibroblasts, overnight | 350,000 tested, 0.086% active | inhibition, % at 12.6 µM;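 active = mean inhibition across replicates of 30% or more, regardless of how many single replicates reach that level; inconclusive = mean under 30% yet at least half of replicates reach 30%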;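 also: positive control wells lacked labelled fibronectin entirely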
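Material: AH1F fibroblasts assembling fluorescent fibronectin matrix; amount: 10000 AH1F cells/well; medium: DMEM, 2% serum; reagent: Alexa488-fibronectin, 24 nM final in well; dosing: single compound dose, delivered by pin transfer; incubation: 1 h adhesion, overnight exposure; detection: fluorescence after three HBSS washes, excitation 485 nm, emission 525 nm; measure: fibronectin deposition inhibition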
DENV2 CPE: inhibitors of DENV2 cytopathic effect, primary screen, cell-based, plate reader, single concentration | DENV2-infected cells, cytopathic effect rescue | CPE inhibition, % at 9.99 µM | 350,000 tested, 1.7% active | AID 651640, 2012; in the data active = CPE inhibition above about 20%, passing the limit was not always enough; inconclusive = no clear call, values can overlap the other calls; tested in BHK-21 cells;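 also: 0% = median of neutral control wells and 100% = median of positive control wells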
XiGFP reactiv: activators of inactive X chromosome reactivation, primary screen, imaging, XiGFP fibroblasts, GFP high-content imaging, set 2; 360,000 tested, 0.055% active; XiGFP mouse fibroblasts, % GFP-positive cells imaging, 3 d; cells co-treated with 5-aza-dC sensitizer; scaled so ellipticine positive control = 100%; activation, % at 7.58 µM;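 active = mean normalized replicate activation at least 10% and every replicate at or above 10%; inconclusive = only one of the two criteria met; inactive = mean below 10% and not all replicates reach 10%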;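 also: 0% = median of on-plate neutral control wells and 100% = ellipticine 6 µM median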
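material = 68-5-11 XiGFP fibroblast line | medium = DMEM plus 5-aza-dC sensitizer | schedule = 3 days compound exposure | benchmarks = positive control ellipticine, 6 µM final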
* = called active by the depositor. Rows were chosen to be rich in hits. Some 3.8% of all compounds tested hit in one or more screens of this group.

How did Cc1nc(CNC(=O)c2cc(COc3c(F)cccc3F)on2)cs1 do in these assays?
ARNT-TACC3 inh: 9; SIRT5 inh: -3; FGF22 binding: 0; FN deposit inh: 3; DENV2 CPE: 0; XiGFP reactiv: 0

How did C[C@H](CO)N1C[C@H](C)[C@@H](CN(C)C(=O)Nc2ccc(F)cc2)OCc2ccccc2-c2ccccc2C1=O do in these assays?
ARNT-TACC3 inh: 31; SIRT5 inh: 7; FGF22 binding: 0; FN deposit inh: -4; DENV2 CPE: 9; XiGFP reactiv: 0

What do the screens show for `O=C(Nc1ccccc1C(=O)N/N=C/c1ccncc1)c1ccccc1`?
SIRT5 inh: 3; FGF22 binding: 44*; FN deposit inh: -5; DENV2 CPE: 1; XiGFP reactiv: 0

How did C[C@H](NC(=O)c1ncn(Cc2ccccc2)c1C(=O)N[C@@H](C)c1ccccc1)c1ccccc1 do in these assays?
ARNT-TACC3 inh: 0; FGF22 binding: 0; FN deposit inh: -30; DENV2 CPE: 75*; XiGFP reactiv: 0

How did COC(=O)c1cccc(Nc2ccc([N+](=O)[O-])cn2)c1 do in these assays?
ARNT-TACC3 inh: 22; SIRT5 inh: 0; FGF22 binding: 1; FN deposit inh: 7; DENV2 CPE: 6; XiGFP reactiv: 0

Results for C[C@H]1CN([C@@H](C)CO)C(=O)Cc2cc(NC(=O)c3ccncc3)ccc2O[C@@H]1CN(C)S(=O)(=O)c1cccs1 ?
ARNT-TACC3 inh: -18; SIRT5 inh: -1; FGF22 binding: 0; FN deposit inh: -6; DENV2 CPE: -3; XiGFP reactiv: -1

Results for Cc1noc(C)c1S(=O)(=O)Nc1ccc2c(c1)C(=O)N([C@@H](C)CO)C[C@@H](C)[C@@H](CN(C)C(=O)Nc1ccccc1)OCCCC[C@H](C)O2 ?
ARNT-TACC3 inh: -6; SIRT5 inh: -8; FGF22 binding: 0; FN deposit inh: -5; DENV2 CPE: 5; XiGFP reactiv: 0

How did CC=Cc1ccc2n(c1=O)C[C@H]1[C@H](CO)[C@@H](C(=O)N3CCc4ccccc4C3)N(C(=O)C3CCC3)[C@@H]21 (mixture of isomers) do in these assays?
ARNT-TACC3 inh: 0; SIRT5 inh: -1; FGF22 binding: 0; DENV2 CPE: 62*; XiGFP reactiv: 0

How did COc1cc(/C=N/NC(=O)C2=NNC(=O)C2C)ccc1O (stereo not given) do in these assays?
ARNT-TACC3 inh: 2; SIRT5 inh: 5; FGF22 binding: 0; FN deposit inh: 4; DENV2 CPE: -2

What do the screens show for `CC(=O)N1[C@@H]2Cn3c(ccc(-c4ccc(F)cc4)c3=O)[C@H]1[C@@H](C(=O)N(C)C)[C@@H]2CO`?
ARNT-TACC3 inh: 7; SIRT5 inh: -29; FGF22 binding: 0; DENV2 CPE: 27*; XiGFP reactiv: 0

Results for CO[C@@H]1CN(C)C(=O)c2cc(NC(=O)c3cccc(F)c3)ccc2OC[C@@H](C)NC[C@@H]1C ?
ARNT-TACC3 inh: -11; SIRT5 inh: -3; FGF22 binding: 1; FN deposit inh: 15; DENV2 CPE: -4; XiGFP reactiv: 0

Results for C[C@@H]1CN([C@H](C)CO)C(=O)c2cc(C#Cc3cccnc3)cnc2O[C@H]1CN(C)Cc1ccccc1 ?
ARNT-TACC3 inh: -1; SIRT5 inh: 4; FGF22 binding: 0; FN deposit inh: -13; DENV2 CPE: -9; XiGFP reactiv: 0

What do the screens show for `CC(=O)Nc1ccc(-c2ccnc3c2CC(C(=O)NCc2ccc(N4CCN(C)CC4)cc2)O3)cc1` (stereo not given)?
SIRT5 inh: -2; FGF22 binding: 0; FN deposit inh: 5; DENV2 CPE: -1; XiGFP reactiv: 0

Results for C[C@@H]1CN([C@@H](C)CO)C(=O)c2cccc(NC(=O)Nc3ccccc3)c2O[C@@H]1CN(C)C ?
ARNT-TACC3 inh: -4; SIRT5 inh: -3; FGF22 binding: 0; FN deposit inh: -11; DENV2 CPE: -6; XiGFP reactiv: 5

What do the screens show for `CCC(=O)N1[C@@H](CO)[C@H](c2ccccc2)[C@@H]1CN(C)C(=O)CN1CCOCC1`?
ARNT-TACC3 inh: 2; SIRT5 inh: -1; FGF22 binding: 1; FN deposit inh: -2; DENV2 CPE: -2; XiGFP reactiv: 0

Results for COc1ccc(-c2cc(=O)n(-c3nc4ccccc4[nH]3)[nH]2)cc1 ?
ARNT-TACC3 inh: 47*

What do the screens show for `COc1ccc([C@H]2CC(=O)C=C(c3ccc4c(c3)OCO4)C2)cc1OC`?
ARNT-TACC3 inh: -3; SIRT5 inh: -3; FGF22 binding: 4.0*; FN deposit inh: 1; DENV2 CPE: -2; XiGFP reactiv: 0

What do the screens show for `O=C(Nc1ccc(N2CCN(C(=O)c3ccco3)CC2)cc1)c1ccccc1`?
ARNT-TACC3 inh: -4; SIRT5 inh: 19*; FGF22 binding: 0; FN deposit inh: -9; DENV2 CPE: 2; XiGFP reactiv: 0

How did CC1CCN(c2ccccc2NC(=S)NC(=O)c2cccs2)CC1 do in these assays?
ARNT-TACC3 inh: 4

Results for CC(=O)Nc1ccc2c(c1)C(=O)N(C)[C@@H]1CC[C@@H](CC(=O)NCc3ccccc3)O[C@H]1CO2 ?
ARNT-TACC3 inh: -16; SIRT5 inh: -12; FGF22 binding: 0; FN deposit inh: -4; DENV2 CPE: inconclusive; XiGFP reactiv: 0

Results for Cc1ccccc1S(=O)(=O)N1[C@H](C#N)[C@@H](c2ccc(C#CC3CCCC3)cc2)[C@@H]1CO ?
SIRT5 inh: 1; FN deposit inh: -11; DENV2 CPE: -27; XiGFP reactiv: 0

How did Cc1[nH]c2ccccc2c1/C=N/Nc1ccccc1[N+](=O)[O-] do in these assays?
ARNT-TACC3 inh: 0; SIRT5 inh: -1; FGF22 binding: 1.9*; FN deposit inh: 19; DENV2 CPE: -2; XiGFP reactiv: 0

What do the screens show for `Nc1ncc(-c2ccc(F)cc2)nc1N1CCN(CCO)CC1`?
SIRT5 inh: 1; FGF22 binding: 0; FN deposit inh: 0; DENV2 CPE: 27*; XiGFP reactiv: 0

Results for C[C@@H]1CN([C@@H](C)CO)C(=O)c2cc(NC(=O)Cc3ccccc3)ccc2O[C@@H]1CN(C)C(=O)Nc1ccc(C(F)(F)F)cc1 ?
ARNT-TACC3 inh: 14; SIRT5 inh: -1; DENV2 CPE: -2; XiGFP reactiv: 0

How did O=C(NC1CCCc2c1cnn2-c1ccccc1F)c1ccncc1 (stereo not given) do in these assays?
SIRT5 inh: -4; FGF22 binding: 0; FN deposit inh: 5; DENV2 CPE: 25*; XiGFP reactiv: 0

Screening data: PubChem, Broad Institute
